Data taken from the EternaBench riboswitch data.

Test system: MS2 coat protein
Test: apparent Kd, MS2 coat protein; higher = weaker binding; RNA-MaP array; FMN 200 µM where present
Method in brief: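 The apparent Kd is reported as the median of filtered per-cluster binding-curve fits. To get these curves, designs transcribed by stalled E. coli RNA polymerase on Illumina sequencing-chip clusters were titrated with SNAP-549-labelled MS2 coat protein from 0.7 or 1.5 nM, doubling to 3 µM. Titrations were run without and then with constant ligand in 100 mM Tris-HCl pH 7.5, 80 mM KCl, 4 mM MgCl2, BSA, DTT, yeast tRNA and Tween-20, and green signal was normalised to red-channel RNA signal and control-cluster median Fmax.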

[1] = designed as: OFF switch for flavin mononucleotide, no ligand
[2] = ligand present: flavin mononucleotide, designed as: OFF switch for flavin mononucleotide
[3] = designed as: ON switch for flavin mononucleotide, no ligand
[4] = ligand present: flavin mononucleotide, designed as: ON switch for flavin mononucleotide

In the case of “CUUGUGUUAGGAUAUGCGCCCUGCAAAAGCAAGGCCAGAGAGCAGAAGGAACAUGAGGAUCACCCAUGUGUGAC”, the “apparent Kd” value [1] is reported as 55.8 nM and the “apparent Kd” value [2] is reported as 57.7 nM.
For “UGAUAGGACAGAGGAUAUACGGAUAGGAUCUACUAUCUUCCUCAAAUAACAUGAGGAUCACCCAUGUAGAAGGCUGUCCUAUCU”, the “apparent Kd” value [1] was 126 nM and the “apparent Kd” value [2] was 887 nM.
For “UGCGUGUUAGGAUAUCCGCCAAAGACCGACGGUGGAACGCAGGAGAAGGAACAUGAGGAUCACCCAUGUGGGAA”, the “apparent Kd” value [1] was 88.1 nM and the “apparent Kd” value [2] was 34.3 nM.
“GCAGGUUUACGAGGAUAUGGGUGGUACGGACAUGAGGAUCACCCAUGUCUCCCAGAAGGCGUAGCCUAACAAAGAGAACAGGAG” was tested, and the “apparent Kd” value [3] was 111 nM and the “apparent Kd” value [4] was 19.2 nM.
For “UGCAUGUGAGGAUAUGUGUACUGUCUUUUGUUUAGAUGUACACAGAAGGCACAUGAGGAUCACCCAUGUAGUAC”, the “apparent Kd” value [1] was 126 nM and the “apparent Kd” value [2] was 27.8 nM.
With “GCAGUAAAUAAAUGCACAUGAGGAUCACCCAUGUGGGAGGCACAGGAUAUCGCACCAUAGUGGCGCGAGAAGGGUGAUAAUCUC” the “apparent Kd” value [3] was 416 nM and the “apparent Kd” value [4] was 57.8 nM.
With “UGUUGUAUUACAGGAUAUCUAUUAGUUUUAUAUAGAGAAGGGUAUUCACAUGAGGAUCACCCAUGUAUAUACGAGGAAGUUGUG” the “apparent Kd” value [3] was 43.4 nM and the “apparent Kd” value [4] was 45.5 nM.
“UAAAUAAAGUAAGGAUAUACAUGAGGAUUUCUCGUAGAAGGUACAAGACAUGAGGAUCACCCAUGUAUCGCUCCGUAGAGCGUA” was tested, and the “apparent Kd” value [3] was 138 nM and the “apparent Kd” value [4] was 237 nM.
In the case of “AAUUUACAGCUAGGAUAUACAUGAGGAUCACCCAUGUAAUCAUAGGAUGUUAUCAUUGUAUGAGUGUAGAAGGAGCAAAUAAGA”, the “apparent Kd” value [1] is reported as 6.73 nM and the “apparent Kd” value [2] is reported as 6.74 nM.
For “GGUCUGAUAUGAGGAUAUGCUCAGGAUAACUGAGCAGAAGGCAUGUGAAAACAUGAGGAUCACCCAUGUGAUCAAUACAGACCA”, the “apparent Kd” value [3] was 141 nM and the “apparent Kd” value [4] was 23.9 nM.
In the case of “GGUCGGCGAGGAUAUACAUGAGGAUCACCCAUGUGAUAGAUUGCACGCGUACGUGUAUGUAGAAGGCGCUGACG”, the “apparent Kd” value [1] is reported as 21.8 nM and the “apparent Kd” value [2] is reported as 200 nM.
“GCCAGAGCAGGAUAUUCAAUAAUCCACAUGAGGAUCACCCAUGUCCAGCGAAAGCUGGAGGGAGAAGGGCUCUGGC” was tested, and the “apparent Kd” value [1] was 94.2 nM and the “apparent Kd” value [2] was 35.1 nM.
“AUUAAUCAGCAGGAUAUAAGUAUCUGAUGGUGGUUAGAAGGGCUGACAUGAGGAUCACCCAUGUGCUCUUCGUG” was tested, and the “apparent Kd” value [1] was 11.4 nM and the “apparent Kd” value [2] was 13.8 nM.
“ACAAAUUCUGACAUGAGGAUCACCCAUGUUAGAUUGUUAUGUCAGGAUAUUAUCUGGCAACCAGAUGAGAAGGGACGAUUUGUG” was tested, and the “apparent Kd” value [3] was 10.6 nM and the “apparent Kd” value [4] was 7.15 nM.
For “UUGGUAUUUGUAGGAUAUCUGUCGCCACCGUGUGGAGAAGGACGAACAUGAGGAUCACCCAUGUAUCAUGGUGUGGGCUUUCCU”, the “apparent Kd” value [1] was 104 nM and the “apparent Kd” value [2] was 99.7 nM.
For “UAAUCUCAGAUAGGAUAUAUAGGAUGAUUUAAGACCGAACAUGAGGAUCACCCAUGUGAUUAUCUGUAGAAGGAUCAAUGACCC”, the “apparent Kd” value [3] was 285 nM and the “apparent Kd” value [4] was 246 nM.
For “UGUUGUAUUACAGGAUAUCUAGUUUUUUUAUUUAGAGAAGGGUAUUCACAUGAGGAUCACCCAUGUAUAUACGAGGAAGUUGUG”, the “apparent Kd” value [3] was 46.6 nM and the “apparent Kd” value [4] was 56.1 nM.
For “UUUGCAUUCCGAGGAUAUUCAUAUAAUGACUACACAUGAGGAUCACCCAUGUGGCGAUAGCCUAGGGAGAAGGCGGUUUGCUUU”, the “apparent Kd” value [3] was 20.3 nM and the “apparent Kd” value [4] was 17.8 nM.
With “AAACCCUGAGGAUAUACAUAACAACAAAGCCUCACGUGCCAACAUGAGGAUCACCCAUGUAGAAGGCAGGCCAA” the “apparent Kd” value [1] was 12.8 nM and the “apparent Kd” value [2] was 41.7 nM.
“GUGUAGAUAGGAUAUGCUGGAAUCUAGCGAAGCUAGGUUCUACAUGAGGAUCACCCAUGUAGAAGGGUCUACAC” was tested, and the “apparent Kd” value [1] was 33.4 nM and the “apparent Kd” value [2] was 22.6 nM.
